In assay [1] the test system is Staphylococcus aureus. Kind of assay: Antibacterial activity against vancomycin-resistant Staphylococcus aureus HIP14300 after 20 hrs by broth microdilution assay. The class given is functional. Particulars: HIP14300, 20 h. Background: Dilution methods test growth across graded concentrations, often in twofold steps.
The subject of a further assay is Streptococcus pyogenes. Briefly: Antibacterial activity against Streptococcus pyogenes H293 after 20 hrs by broth microdilution assay. Conditions: H293, 20 h. The format is functional.
The subject of the next assay is Enterococcus faecium. Briefly: Antibacterial activity against vancomycin-resistant Enterococcus faecium ATCC 700221 after 20 hrs by broth microdilution assay. The format is functional. Particulars: ATCC 700221, 20 h. The method, boiled down:
(§1)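 Brain heart infusion broth at 37°C; E. faecium under 5% CO2. Cells at 0.5 McFarland are diluted 1:100 and exposed to serial dilutions (DMSO stocks 1 mM or 1 mg/mL; controls in water).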

For assay [2], the system named is Staphylococcus aureus. Kind of assay: Antibacterial activity against methicillin-resistant Staphylococcus aureus COL after 20 hrs by broth microdilution assay. The class given is functional.
For a further assay, the system named is Streptococcus agalactiae. Briefly: Antibacterial activity against Streptococcus agalactiae SGBS005 after 20 hrs by broth microdilution assay. The class given is functional. Particulars: SGBS005, 20 h.
The test system of another assay is Streptococcus pneumoniae. Kind of assay: Antibacterial activity against Streptococcus pneumoniae TCH8431 after 20 hrs by broth microdilution assay. The format is functional. Conditions: TCH8431, 20 h.
For assay [3], the system named is Staphylococcus aureus. Briefly: Antibacterial activity against vancomycin-intermediate resistant Staphylococcus aureus AR-217 after 20 hrs by broth microdilution assay. The format is functional. Conditions: AR-217, 20 h.
The test system of assay [4] is Staphylococcus epidermidis. Briefly: Antibacterial activity against vancomycin-intermediate resistant Staphylococcus epidermidis NRS6 after 20 hrs by broth microdilution assay. The class given is functional. Particulars: NRS6, 20 h.
A further assay deals with Francisella tularensis. Kind of assay: Antibacterial activity against Francisella tularensis Utah 112 after 20 hrs by broth microdilution assay. The class given is functional. Conditions: Utah 112, 20 h.
The next assay deals with Burkholderia cepacia. Briefly: Antibacterial activity against Burkholderia cepacia UCB 717 after 20 hrs by broth microdilution assay. The class given is functional. Conditions: UCB 717, 20 h. The method in brief:
(§2)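 Medium is tryptic soy broth, 37°C. Overnight culture is adjusted to 0.5 McFarland, diluted 1:100 and exposed to serial dilutions (test agents from 1 mM or 1 mg/mL DMSO stocks; control antibiotics in water). Incubation lasts 20 h. MIC is the lowest concentration with no visible growth.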

Assay [5] concerns Bacillus anthracis. Kind of assay: Antibacterial activity against Bacillus anthracis Ames 35 after 20 hrs by broth microdilution assay. The format is functional. Conditions: Ames 35, 20 h.
The test system of assay [6] is Yersinia pestis. Briefly: Antibacterial activity against Yersinia pestis Kim D2 after 20 hrs by broth microdilution assay. Conditions: Kim D2, 20 h. The format is functional.
The next assay concerns Citrobacter freundii. Briefly: Antibacterial activity against Citrobacter freundii 4_7_47CFAA after 20 hrs by broth microdilution assay. The class given is functional. The method in brief:
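Brucella broth, 37°C, 5% CO2. Inoculum is 0.5 McFarland diluted 1:100, with serial drug dilutions from DMSO stocks (1 mM or 1 mg/mL) and control antibiotics in water.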

Another assay has as its system Proteus mirabilis. Briefly: Antibacterial activity against Proteus mirabilis HM-752 after 20 hrs by broth microdilution assay. The format is functional. Conditions: HM-752, 20 h. The method, boiled down:
as §2

A further assay deals with Klebsiella pneumoniae. Kind of assay: Antibacterial activity against Klebsiella pneumoniae 700603 after 20 hrs by broth microdilution assay. Conditions: Klebsiella pneumoniae, 700603, 20 h. The class given is functional. The method, boiled down: as §2
Another assay relates to Salmonella typhi. Briefly: Antibacterial activity against Salmonella typhi Ty2 after 20 hrs by Todd Hewitt broth broth microdilution method. The format is functional, Salmonella enterica subsp. enterica serovar Typhi str. Ty2. Conditions: Salmonella enterica.
The next assay concerns Rhodococcus erythropolis. Kind of assay: Antibacterial activity against Rhodococcus erythropolis SK121 after 20 hrs by broth microdilution assay. The class given is functional. Conditions: SK121, 20 h. The method in brief:
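R. erythropolis grown in brain heart infusion broth at 30°C. A 0.5 McFarland suspension diluted 1:100 is treated with serial dilutions from 1 mM or 1 mg/mL DMSO stocks; control antibiotics are in water.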

In a further assay the test system is Shigella dysenteriae. Kind of assay: Antibacterial activity against Shigella dysenteriae Newcastle 1934 after 20 hrs by broth microdilution assay. The class given is functional. Particulars: Newcastle 1934, 20 h. The method in brief: as §2
In the next assay the test system is Acinetobacter baumannii. Kind of assay: Antibacterial activity against Acinetobacter baumannii AB5075 after 20 hrs by broth microdilution assay. The class given is functional. Particulars: AB5075, 20 h.
Assay [7] relates to Yersinia pestis. Briefly: Antibacterial activity against Yersinia pestis Kuma D7 after 20 hrs by broth microdilution assay. Particulars: Kuma D7, 20 h. The format is functional.
Assay [8] has as its system Bacillus anthracis. Kind of assay: Antibacterial activity against Bacillus anthracis UM23-1 after 20 hrs by broth microdilution assay. The format is functional. Conditions: UM23-1, 20 h.
The test system of assay [9] is Bacillus anthracis. Kind of assay: Antibacterial activity against Bacillus anthracis Sterne 34F2 after 20 hrs by broth microdilution assay. The format is functional. Particulars: Sterne 34F2, 20 h.
The next assay has as its system Burkholderia multivorans. Kind of assay: Antibacterial activity against Burkholderia multivorans CF2 after 20 hrs by broth microdilution assay. The format is functional. Conditions: CF2, 20 h. The method in brief:
as §2

For another assay, the system named is Pseudomonas aeruginosa. Briefly: Antibacterial activity against Pseudomonas aeruginosa ATCC 15442 after 20 hrs by broth microdilution assay. Conditions: ATCC 15442, 20 h. The format is functional. The method in brief: as §2
The test system of the next assay is Listeria monocytogenes. Briefly: Antibacterial activity against Listeria monocytogenes Gibson after 20 hrs by broth microdilution assay. The format is functional. The method, boiled down:
as §1

The subject of another assay is Corynebacterium striatum. Briefly: Antibacterial activity against Corynebacterium striatum FS-1 after 20 hrs by broth microdilution assay. The class given is functional. Conditions: FS-1, 20 h.
The test system of a further assay is Escherichia coli. Kind of assay: Antibacterial activity against Escherichia coli DC10B after 20 hrs by broth microdilution assay. The class given is functional. The method in brief:
as §2

The next assay deals with Brucella neotomae. Kind of assay: Antibacterial activity against Brucella neotomae 5K33 after 20 hrs by broth microdilution assay. Particulars: 5K33, 20 h. The class given is functional.
The subject of a further assay is Bacillus cereus. Briefly: Antibacterial activity against Bacillus cereus Gibson 971 after 20 hrs by broth microdilution assay. The format is functional. Particulars: Gibson 971, 20 h.
In another assay the test system is Vibrio cholerae. Briefly: Antibacterial activity against Vibrio cholerae TS D4 after 20 hrs by Todd Hewitt broth broth microdilution method. The class given is functional. Particulars: TS D4, 20 h.
In assay [10] the test system is Bacillus anthracis. Kind of assay: Antibacterial activity against Bacillus anthracis Weybridge after 20 hrs by broth microdilution assay. The class given is functional.
The subject of a further assay is Yersinia enterocolitica. Briefly: Antibacterial activity against Yersinia enterocolitica WA-314 after 20 hrs by broth microdilution assay. The format is functional. Conditions: WA-314, 20 h. The method in brief:
(§3)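 Yersinia cultured in tryptic soy broth at 28°C. A 0.5 McFarland suspension diluted 1:100 receives serial dilutions of agents from 1 mM or 1 mg/mL DMSO stocks; control antibiotics are in water.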

The subject of assay [11] is Yersinia pseudotuberculosis. Kind of assay: Antibacterial activity against Yersinia pseudotuberculosis P61 after 20 hrs by broth microdilution assay. The class given is functional. Conditions: P61, 20 h. The method, boiled down:
as §3

The next assay has as its system Micrococcus luteus. Briefly: Antibacterial activity against Micrococcus luteus SK58 after 20 hrs by broth microdilution assay. The class given is functional. Particulars: SK58, 20 h.

One may read the MIC as the lowest concentration that inhibits growth of the organism. High values mean a less susceptible organism, low ones a more susceptible organism.

Each structure is given as a SMILES string. ≈ marks a conversion by molar mass, not a printed value.

In the case of `CCCCCCCCCCSSC(=S)N(CC)CC`, the MIC against Staphylococcus aureus [1] worked out at 32 µM (≈ 10.3 µg/mL); in the assay with Streptococcus pyogenes, 4 µM (≈ 1.29 µg/mL); with Enterococcus faecium, 16 µM (≈ 5.15 µg/mL); against Staphylococcus aureus [2], 16 µM (≈ 5.15 µg/mL); against Streptococcus agalactiae, 16 µM (≈ 5.15 µg/mL); with Streptococcus pneumoniae, 4 µM (≈ 1.29 µg/mL). Further, the MIC (with Staphylococcus aureus [3]; in assay [4]) was 16 µM (≈ 5.15 µg/mL) each time.
On to `CCN(CC)C(=S)SSC1CCCCC1` [CYCLOHEXYL DIETHYLCARBAMO(DITHIOPEROXO)THIOATE], for which the MIC was 32 µM (≈ 8.43 µg/mL) in the assay with Staphylococcus aureus [1]; 16 µM (≈ 4.22 µg/mL) against Streptococcus pyogenes; greater than 32 µM against Enterococcus faecium; 32 µM (≈ 8.43 µg/mL) in the assay with Staphylococcus aureus [2]; greater than 32 µM in the assay with Streptococcus agalactiae; greater than 32 µM against Streptococcus pneumoniae. Further, the MIC is 16 µM (≈ 4.22 µg/mL) in the assay with Staphylococcus aureus [3] and 32 µM (≈ 8.43 µg/mL) in assay [4].
`CCSSC(=S)N(CC)CC`: the MIC in the assay on Staphylococcus aureus [1] was 16 µM (≈ 3.35 µg/mL); against Streptococcus pyogenes, 32 µM (≈ 6.7 µg/mL); with Enterococcus faecium, greater than 32 µM; against Staphylococcus aureus [2], 16 µM (≈ 3.35 µg/mL); in the assay on Streptococcus agalactiae it was greater than 32 µM; against Streptococcus pneumoniae it was greater than 32 µM. Moreover, the MIC with Staphylococcus aureus [3] turned out to be 8 µM (≈ 1.68 µg/mL); in assay [4] it was 32 µM (≈ 6.7 µg/mL).
On to `CCN(CC)C(=S)SSC`, for which the MIC is 32 µM (≈ 6.25 µg/mL) against Francisella tularensis; greater than 32 µM against Burkholderia cepacia; 4 µM (≈ 0.782 µg/mL) in the assay on Bacillus anthracis [5]; 16 µM (≈ 3.13 µg/mL) against Yersinia pestis [6]; greater than 32 µM with Citrobacter freundii; greater than 32 µM against Proteus mirabilis. Further, the MIC against Staphylococcus aureus [1] was 16 µM (≈ 3.13 µg/mL); against Klebsiella pneumoniae it was greater than 32 µM; in the assay with Salmonella typhi, greater than 32 µM; against Streptococcus pyogenes, 32 µM (≈ 6.25 µg/mL); with Rhodococcus erythropolis, 16 µM (≈ 3.13 µg/mL); with Shigella dysenteriae it was greater than 32 µM. In addition, the MIC against Enterococcus faecium was greater than 32 µM; against Acinetobacter baumannii it was greater than 32 µM; against Yersinia pestis [7] it was 16 µM (≈ 3.13 µg/mL); in the assay on Bacillus anthracis [8] it was 2 µM (≈ 0.391 µg/mL); in the assay with Staphylococcus aureus [2], 32 µM (≈ 6.25 µg/mL); in the assay with Bacillus anthracis [9], 4 µM (≈ 0.782 µg/mL). For the same compound, the MIC against Burkholderia multivorans was 32 µM (≈ 6.25 µg/mL); with Pseudomonas aeruginosa, greater than 32 µM; in the assay on Streptococcus agalactiae, greater than 32 µM; against Listeria monocytogenes, 32 µM (≈ 6.25 µg/mL); against Corynebacterium striatum, greater than 32 µM; in the assay with Streptococcus pneumoniae, greater than 32 µM. For the same compound, the MIC against Escherichia coli was greater than 32 µM; in the assay on Brucella neotomae it was greater than 32 µM; against Bacillus cereus, 1 µM (≈ 0.195 µg/mL); with Vibrio cholerae, 32 µM (≈ 6.25 µg/mL); with Bacillus anthracis [10] it was 4 µM (≈ 0.782 µg/mL); with Staphylococcus aureus [3], 8 µM (≈ 1.56 µg/mL). In addition, the MIC is greater than 32 µM against Yersinia enterocolitica, greater than 32 µM in [11], 32 µM (≈ 6.25 µg/mL) in assay [4] and 32 µM (≈ 6.25 µg/mL) in the assay with Micrococcus luteus.
Consider `CCN(CC)C(=S)SSCC(C)C`, for which the MIC in the assay with Staphylococcus aureus [1] is greater than 32 µM; in the assay on Streptococcus pyogenes, 32 µM (≈ 7.6 µg/mL); with Enterococcus faecium, greater than 32 µM; against Staphylococcus aureus [2] it was greater than 32 µM; in the assay on Streptococcus agalactiae, greater than 32 µM; with Streptococcus pneumoniae, greater than 32 µM. Further, the MIC (against Staphylococcus aureus [3]; in [4]) was greater than 32 µM each time.

These data come from ChEMBL document CHEMBL4219167, “Disulfiram-based disulfides as narrow-spectrum antibacterial agents” (Bioorg Med Chem Lett, 2018).
